OX1R antag-1 = human HCRTR1 antagonism; 0.43% of 330,000 active; O43613; AID 434989; CHO/OX1R cells, Fluo-8 calcium fluorescence, orexin A; inhibition, % at 5 µM;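 active = inhibition above its plate's threshold, mean inhibition of all tested compounds on the plate plus 3 SD, cut at about 37% in these data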
Target sequence (O43613 whole entry, looked up): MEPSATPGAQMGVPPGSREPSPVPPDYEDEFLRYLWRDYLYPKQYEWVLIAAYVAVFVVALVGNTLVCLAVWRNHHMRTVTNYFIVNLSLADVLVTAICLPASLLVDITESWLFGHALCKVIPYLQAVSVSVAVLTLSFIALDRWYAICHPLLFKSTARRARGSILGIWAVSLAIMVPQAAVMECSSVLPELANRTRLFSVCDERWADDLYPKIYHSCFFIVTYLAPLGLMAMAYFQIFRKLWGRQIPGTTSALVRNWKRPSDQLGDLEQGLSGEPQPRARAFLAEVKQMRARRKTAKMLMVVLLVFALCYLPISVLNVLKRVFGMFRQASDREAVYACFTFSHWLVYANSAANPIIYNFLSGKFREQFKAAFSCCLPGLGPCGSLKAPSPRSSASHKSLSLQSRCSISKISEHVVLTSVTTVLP
CHO parental Ca = signal in parental CHO cells, OX1R antagonist counter-screen; inhibition, % at 5.6 µM; 0.63% of 330,000 active; parental CHO-K1, ATP-induced calcium, Fluo-8 fluorescence;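 active = inhibition above that plate's mean sample inhibition plus 3 SD, cut at about 26% in these data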
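Test system: parental CHO cells; detection: calcium-sensitive Fluo-8 fluorescence; evaluation: percent inhibition of calcium signal; also added: ATP as calcium-mobilizing challenge; repeats: one well per compound; control set: ATP-challenged DMSO wells low, unchallenged DMSO wells high; compound: single nominal dose of 5.6 µM per compound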
GalR3 antag = human GalR3 antagonism; 0.44% of 360,000 active; HEK293 GalR3-CNG cAMP membrane potential fluorescence; galR3 body fused to GalR1 C-terminus; inhibition, % at 3 µM; O60755;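 active = inhibition above the screen-wide average plus 3 SD, cut at about 13% in these data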;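 also: forskolin and galanin both at EC90 stimulate the cells; cAMP rise reported by CNG channel membrane potential dye signal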
OX1R antag-2 = OX1R (human) antagonism; inhibition, % at 6.6 µM; OX1R-expressing cells, FRET antagonist read-out; 1.8% of 330,000 active; AID 485270; in the data active = inhibition mostly above about 38%, no sharp cut-off; inactive = mostly below about 40%
GPR7 antag = human neuropeptides B/W receptor 1 antagonism. inhibition, % at 4.4 µM. GPR7-expressing cells, fluorescence antagonist assay. P48145. 1.1% of 290,000 active; in the data active = inhibition above about 16%, passing the limit was not always enough;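 also: cells stimulated with the agonist NPW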
Target sequence (P48145 whole entry, looked up): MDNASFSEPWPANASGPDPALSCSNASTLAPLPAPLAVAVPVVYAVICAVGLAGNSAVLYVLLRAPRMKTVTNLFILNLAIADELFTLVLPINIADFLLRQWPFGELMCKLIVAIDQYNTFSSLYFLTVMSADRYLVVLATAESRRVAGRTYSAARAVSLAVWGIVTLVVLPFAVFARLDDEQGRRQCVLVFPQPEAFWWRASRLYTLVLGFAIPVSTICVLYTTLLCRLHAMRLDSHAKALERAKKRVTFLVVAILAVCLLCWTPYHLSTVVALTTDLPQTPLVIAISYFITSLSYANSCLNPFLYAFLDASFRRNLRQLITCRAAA
OX1R HTRF confirm = confirmation of human orexin 1 receptor antagonists, HTRF format; shares compounds with OX1R antag-2; OX1R-expressing cells, HTRF antagonist assay; inhibition, % at 6.6 µM; 49% of 1,800 active; AID 492964; in the data active = inhibition above about 55%;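 also: CHO cells expressing OX1R stimulated with orexin A at about EC80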
CHO-K1 HTRF cnt = counter-screen: parental CHO-K1 HTRF response. shares compounds with OX1R antag-2. parental CHO-K1 cells, HTRF counterscreen. inhibition, % at 6.6 µM. 48% of 1,800 active. AID 493232; in the data active = inhibition above about 17%
Large screens that a line does not name were inactive (follow-up assays come after a bar, where shown). The list is not random: actives were taken first. Their share in the collection is about 3.1%.

O=C(NCC1CCCO1)c1ccc2c(c1)S(=O)(=O)c1ccccc1C2=O (centres undefined)	OX1R antag-2 80.6 (no result: GPR7 antag) | OX1R HTRF confirm 61.4 | CHO-K1 HTRF cnt 62.5
CC1=NN(c2ccccc2)C(c2ccco2)C1 (centres undefined)	none (no result: OX1R antag-1, CHO parental Ca, OX1R antag-2, GPR7 antag)
Cc1ccc2nc3c(cc(C#N)c(=O)n3-c3nccs3)c(=O)n2c1	OX1R antag-2 168.9 | OX1R HTRF confirm 90.1 | CHO-K1 HTRF cnt 77.3
CCOC(=O)c1cc2c(=O)n3cccc(C)c3nc2n(Cc2ccco2)c1=NC(=O)c1cccnc1	none (no result: OX1R antag-1, CHO parental Ca, OX1R antag-2)
Cc1noc(C)c1CSCC(=O)Nc1ccccc1N1CCCC1	none (no result: OX1R antag-1, CHO parental Ca, OX1R antag-2, GPR7 antag)
O=[N+]([O-])c1ccc2c(c1)C(O)n1ncnc1S2 (centres undefined)	OX1R antag-2 107.9 | OX1R HTRF confirm inactive | CHO-K1 HTRF cnt 48.5
O=Cc1ccc(OCC(=O)NCC2CCCO2)cc1 (centres undefined)	none
CC1CCN(C(=O)C2CCN(S(=O)(=O)c3cccc4nsnc34)CC2)CC1	none
O=C1c2cccc3cc([N+](=O)[O-])cc(c23)C(=O)N1/N=C/c1ccc(O)cc1O	OX1R antag-2 181 | OX1R HTRF confirm 74 | CHO-K1 HTRF cnt 108
O=C(C=Cc1ccccc1)N1CCCCC1	none (no result: OX1R antag-1, CHO parental Ca, OX1R antag-2, GPR7 antag)
O=C(NCc1ccco1)c1cc([N+](=O)[O-])cc([N+](=O)[O-])c1	OX1R antag-2 118.3 | OX1R HTRF confirm 54.9 | CHO-K1 HTRF cnt 69.0
COC(=O)c1ccccc1NC(=O)c1cc[n+](C)cc1	OX1R antag-2 82.8 (no result: GPR7 antag) | OX1R HTRF confirm inactive | CHO-K1 HTRF cnt 49.0
Cc1ccc(Sc2ncccc2[N+](=O)[O-])cc1	none
C/C(=N/NC(=O)c1nnn(-c2nonc2N)c1COc1ccccc1)c1ccccc1	none
Cc1cc(C)cc(NC(=S)N2CC(C)OC(C)C2)c1 (centres undefined)	none (no result: OX1R antag-1, CHO parental Ca, OX1R antag-2)
COc1cc(N=c2oc3c(C)ncc(CO)c3cc2C(N)=O)cc(OC)c1OC	OX1R antag-2 120.9 | OX1R HTRF confirm 54.7 | CHO-K1 HTRF cnt 58.2
CCCCNc1c(-c2ccc(OC)c(SC(C)CC)c2)nc2ccc(Cl)cn12 (centres undefined)	none (no result: GPR7 antag)
COc1ccc(Nc2n[nH]c(C)c2[N+](=O)[O-])cc1	none
O=C(O)c1cccc(Nc2ccc3nonc3c2[N+](=O)[O-])c1	OX1R antag-2 92 | OX1R HTRF confirm 58 | CHO-K1 HTRF cnt 97
Cc1cccc2nc(-c3cccc(NC(=O)c4ccc(Cl)cc4)c3)cn12	OX1R antag-2 84.2 | OX1R HTRF confirm 78.7 | CHO-K1 HTRF cnt 24.4
C=CCc1ccc(OCCCNC2CCCC2)c(OC)c1	none (no result: GPR7 antag)
CCOC(=O)c1nn(-c2ccc(Cl)cc2)c2nc(CC)c(C#N)c(=O)n12	none
Cc1cccc(NC(=O)Nc2cccc(C#N)c2)n1	OX1R antag-2 90.9 | OX1R HTRF confirm inactive | CHO-K1 HTRF cnt inactive
Cc1ccc(S(=O)(=O)N2[C@@H](c3cccc(Cl)c3)C(C(=O)O)=CC[C@H]2c2ccc3c(c2)OCO3)cc1	OX1R antag-2 83.4 (no result: GPR7 antag) | OX1R HTRF confirm 86.9 | CHO-K1 HTRF cnt inactive
CCOC(=O)C(=O)N=Nc1c(O)n(C)c2ccccc12	OX1R antag-2 183 | OX1R HTRF confirm inactive | CHO-K1 HTRF cnt 75
CCOC(=O)c1c(-c2ccccc2Cl)csc1NC(=O)CSc1nc(C)cc(=O)[nH]1	none
CCOC(=O)Nc1nn(-c2ccc(C)cc2)c(=O)c(C#N)c1C	OX1R antag-2 120.2 | OX1R HTRF confirm 58.1 | CHO-K1 HTRF cnt 61.4
O=C(Nc1ccc(C(=O)O)cc1)Nc1cccc2ccccc12	none
O=C(N/N=C/c1ccccn1)c1cc([N+](=O)[O-])cc([N+](=O)[O-])c1	OX1R antag-2 90.9 | OX1R HTRF confirm 58.7 | CHO-K1 HTRF cnt 42.2
Cc1ccc(/C=C2\SC(=S)N(CCC(=O)NNC(=O)c3cccnc3)C2=O)cc1	none
O=C(N=Nc1c(O)[nH]c2ccccc12)c1cccc(S(=O)(=O)Nc2ccccc2Cl)c1	OX1R antag-2 84.2 | OX1R HTRF confirm 92.0 | CHO-K1 HTRF cnt inactive
CC(NC(=O)COc1ccccc1)C(=O)NCc1ccccc1Cl (centres undefined)	none (no result: GPR7 antag)
Cc1nn(C)cc1/C=N/NC(=O)c1ccc2c(c1)OCO2	OX1R antag-2 83.4 | OX1R HTRF confirm inactive | CHO-K1 HTRF cnt inactive
COC(=O)CN1C(=S)N(c2ccc(OC)cc2)C(=O)/C1=C/c1ccc(N2CCOCC2)cc1	none
CC(C(=O)NCCN1C(=O)S/C(=C\c2cccnc2)C1=O)N1C(=O)c2ccccc2C1=O (centres undefined)	OX1R antag-2 78.8 | OX1R HTRF confirm 63.9 | CHO-K1 HTRF cnt 40.4
CN(C1CCCCC1)S(=O)(=O)c1cc2c3c(c1)CCN3C(=O)CC2	OX1R antag-2 94.0 (no result: GPR7 antag) | OX1R HTRF confirm inactive | CHO-K1 HTRF cnt inactive
CCCCN(CC)CCCNC(=O)c1cc2cc3ccc(OC)cc3nc2o1	OX1R antag-2 104.4 | OX1R HTRF confirm inactive | CHO-K1 HTRF cnt 48.6
C[C@@H]1C=CCCO[C@]12C(=O)Nc1ccccc12	none (no result: OX1R antag-1, CHO parental Ca, OX1R antag-2, GPR7 antag)
COc1cccc2cc(C(=O)NCc3ccccn3)c(=O)oc12	OX1R antag-2 115.8 | OX1R HTRF confirm inactive | CHO-K1 HTRF cnt 33.6
CCCC[n+]1ccc(-c2nc3ccc([N+](=O)[O-])cc3[nH]2)cc1	OX1R antag-2 113.0 | OX1R HTRF confirm 56.0 | CHO-K1 HTRF cnt 80.0
CCCN(CCC)CCCNC(=O)c1cc2cc3ccc(OC)cc3nc2o1	OX1R antag-2 123.0 | OX1R HTRF confirm inactive | CHO-K1 HTRF cnt 58.3
CC(=O)Nc1c2c3c(cccc3n(C)c1=O)C(=O)c1ccccc1-2	OX1R antag-2 154.0 | OX1R HTRF confirm inactive | CHO-K1 HTRF cnt 64.6
O=[N+]([O-])c1c(Nc2ccccc2O)cc(N2CCOCC2)c2nonc12	OX1R antag-2 79.8 | OX1R HTRF confirm inactive | CHO-K1 HTRF cnt 34.4
CCOC(=O)c1nnn(-c2ccc([N+](=O)[O-])cc2[N+](=O)[O-])c1C	OX1R antag-2 142.8 | OX1R HTRF confirm inactive | CHO-K1 HTRF cnt 73.4
COc1cc(C(=O)Nc2cccc(S(=O)(=O)NCc3ccco3)c2)cc(OC)c1OC	none (no result: GPR7 antag)
O=C(Nc1cccc2cccnc12)c1ccccc1Cl	none (no result: GPR7 antag)
CC(=O)c1ccc(OC(C)C)c(Cc2c(O)nc(N)[nH]c2=O)c1	none
COc1ccccc1C(=O)NC1CCSc2ccccc21 (centres undefined)	OX1R antag-2 79.7 | OX1R HTRF confirm 66.3 | CHO-K1 HTRF cnt inactive
O=C(Nc1ccc2nn(-c3ccccc3)nc2c1)c1ccco1	OX1R antag-2 94.7 | OX1R HTRF confirm 70.7 | CHO-K1 HTRF cnt inactive
Cc1cccc(C)c1NC(=O)CSc1nnc(C2CCCCC2)o1	none
O=C1NC2(Nc3ccccc31)C(=O)Nc1ccc(Br)cc12 (centres undefined)	none

High-throughput results as filed in PubChem BioAssay.
